Measurements published in ChEMBL document CHEMBL1133855 (Bioorg Med Chem Lett, 2001).

Tests used:
[1] = target: T1, Adenosine receptor A1 (Homo sapiens, UniProt P30542); assay: Affinity for Adenosine A1 receptor by displacement of [3H]DPCPX from human cerebral cortex; type: tissue-based
T1 sequence (P30542 whole entry): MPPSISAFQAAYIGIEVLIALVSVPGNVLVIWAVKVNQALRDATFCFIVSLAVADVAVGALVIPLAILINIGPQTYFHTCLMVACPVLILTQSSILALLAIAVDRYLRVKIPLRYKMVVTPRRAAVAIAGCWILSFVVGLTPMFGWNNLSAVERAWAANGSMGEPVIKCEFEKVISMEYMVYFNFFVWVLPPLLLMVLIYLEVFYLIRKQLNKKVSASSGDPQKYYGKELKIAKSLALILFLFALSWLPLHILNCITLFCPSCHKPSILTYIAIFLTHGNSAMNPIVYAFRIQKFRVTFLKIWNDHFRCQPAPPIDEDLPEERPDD
Method in brief: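 Membranes from human cerebral cortex; competition against [3H]DPCPX. IC50 fitted by non-linear least squares and converted to Ki via Cheng–Prusoff; means ± SE of three experiments.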

[2] = target: Adenosine receptor A2a (Homo sapiens, UniProt P29274); assay: Affinity for A2a receptor by displacement of [3H]-CGS- 21680 from human striatum
[3] = target: T2, Adenosine receptor A3 (Homo sapiens, UniProt P0DMS8); assay: Displacement of [125I]AB-MECA from human Adenosine A3 receptor expressed in CHO cells; type: cell-based
T2 sequence (P0DMS8 whole entry): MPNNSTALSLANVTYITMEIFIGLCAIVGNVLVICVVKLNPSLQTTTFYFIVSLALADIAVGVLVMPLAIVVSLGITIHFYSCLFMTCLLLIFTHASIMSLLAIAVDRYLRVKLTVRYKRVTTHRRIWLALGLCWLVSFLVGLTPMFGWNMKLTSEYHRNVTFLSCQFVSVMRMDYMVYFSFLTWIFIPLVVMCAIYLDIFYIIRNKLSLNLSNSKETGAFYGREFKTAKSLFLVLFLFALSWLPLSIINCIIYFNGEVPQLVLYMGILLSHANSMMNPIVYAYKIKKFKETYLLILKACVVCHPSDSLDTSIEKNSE

Adenosine receptor A2a, sequence (P29274 whole entry): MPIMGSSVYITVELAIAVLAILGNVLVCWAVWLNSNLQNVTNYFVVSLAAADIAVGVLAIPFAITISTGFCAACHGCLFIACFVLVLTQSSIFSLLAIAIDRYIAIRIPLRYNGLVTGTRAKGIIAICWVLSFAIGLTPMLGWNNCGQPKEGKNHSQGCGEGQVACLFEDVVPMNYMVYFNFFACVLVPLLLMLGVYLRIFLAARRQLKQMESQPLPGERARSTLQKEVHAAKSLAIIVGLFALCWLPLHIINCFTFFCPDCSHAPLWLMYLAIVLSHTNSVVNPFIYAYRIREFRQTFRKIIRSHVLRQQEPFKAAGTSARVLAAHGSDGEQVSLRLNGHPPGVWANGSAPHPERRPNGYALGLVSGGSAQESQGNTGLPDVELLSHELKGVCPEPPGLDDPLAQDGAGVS

Compound | Ki [1] [µM] | Ki [2] [µM] | Ki [3] [µM]
CCNC(=O)[C@H]1OC(n2cnc3c(NCCNc4ccc([N+](=O)[O-])c5nonc45)ncnc32)[C@H](O)[C@@H]1O (stereo not given in full) | > 10 | 6.75 | 0.0558
CCNC(=O)[C@H]1OC(n2cnc3c(NCCCCCCNc4ccc([N+](=O)[O-])c5nonc45)ncnc32)[C@H](O)[C@@H]1O (stereo not given in full) | > 10 | 6.08 | 0.0236
CCNC(=O)[C@H]1OC(n2cnc3c(NCCCCCCCCNc4ccc([N+](=O)[O-])c5nonc45)ncnc32)[C@H](O)[C@@H]1O (stereo not given in full) | 3.48 | 5.1 | 0.00744
CCNC(=O)[C@H]1OC(n2cnc3c(NCCCCCCCCCCNc4ccc([N+](=O)[O-])c5nonc45)ncnc32)[C@H](O)[C@@H]1O (stereo not given in full) | 6.35 | 6.1 | 0.0281
CCNC(=O)[C@H]1OC(n2cnc3c(NCCCCNc4ccc([N+](=O)[O-])c5nonc45)ncnc32)[C@H](O)[C@@H]1O (stereo not given in full) | > 10 | > 10 | 0.381
